Structures are written as SMILES.

This data set in a line: Toxicity liver stage against HepG2, at 10uM. To be noted: human, HepG2-A16-CD81EGFP cells; read-out: INHIBITION
Type of data set: cell-based. On the set-up: test concentration 10 uM, cell line HepG2-A16-CD81EGFP. In a few lines: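 Uninfected HepG2-A16-CD81EGFP cells, 3 × 10^3 per well, 1536-well, plated on prespotted compound at 10 μM final, parasite-free screening media added to match infected plates; puromycin 10 μM positive, DMSO 0.5% negative; run in parallel with 48 h PbLuc assay at 37 °C, 5% CO2; viability by CellTiter-Glo luminescence, normalized to controls.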
`Cc1cccc2c1nc1n2[C@@H](CNC(=O)Cc2ccccc2)COC1`: the cytotoxicity at 10 µM was -5.12%.

As to `COCCN1C[C@H]2CN(C(=O)NC(C)C)CCN2C1=O`, the cytotoxicity at 10 µM came out at 2.6%.

Turning to `COC(=O)c1cccc2nc([C@H]3CCN(Cc4ccccc4C)C3)oc12`, the cytotoxicity at 10 µM is 8.36%.

`COc1ccc(-c2nc(C#N)c(N(C)C)o2)cc1OC`: the cytotoxicity at 10 µM is -4.91%.

With `O=S(=O)(NCC1(O)CCOc2ccccc21)c1ccccc1Br` (configuration not stated), the cytotoxicity at 10 µM turned out to be 8.45%.

Consider `Cn1nc(CNC(=O)C2CCC2)cc1C1CC1`, for which the cytotoxicity at 10 µM is -4.31%.

As for `O=C(Cc1ccc(F)cc1)N1C[C@H]2CCN[C@H]2C1`, the cytotoxicity at 10 µM was found to be 2.26%.

As for `O=C(CC1CC1)N1CCC2(CC1)CN(CCn1cccn1)C(=O)CO2`, the cytotoxicity at 10 µM is 1.75%.

As for `COC[C@H]1CC[C@H]2[C@H](CCN2S(=O)(=O)Cc2ccccc2)O1`, the cytotoxicity at 10 µM is 8.25%.

In the case of `CCN(CC)CC1CN(Cc2ccco2)Cc2nccn2C1` (configuration not stated), the cytotoxicity at 10 µM is -139%.

For `COc1cccc(C(=O)N2CCc3ncnc(C)c3CC2)c1`, the cytotoxicity at 10 µM was -12.6%.

`CCn1cc(Br)c(C(=O)NCc2ccc(F)cc2)n1`: the cytotoxicity at 10 µM was -3.01%.

Regarding `Cc1cc2[nH]c(O)nc2cc1NCc1ccccc1`, the cytotoxicity at 10 µM was 16%.

With `Cc1cc(C(=O)N(C)Cc2cccs2)nc(N2CCCC2)n1`, the cytotoxicity at 10 µM was found to be 7.85%.

On to `CCN(CC)C(=O)c1nnn(Cc2ccccc2)c1OC`, for which the cytotoxicity at 10 µM was determined as 10.3%.

In the case of `CNc1nc(C)c(C(=O)NCC(C)(C)N2CCCCC2)s1`, the cytotoxicity at 10 µM amounted to 2.79%.

Regarding `CC(C)c1[nH]c2ncccc2c1CN1CCN(S(=O)(=O)N(C)C)CC1`, the cytotoxicity at 10 µM was found to be 3.33%.

As to `COc1cccc(C(C)N2CCN(S(=O)(=O)c3ccccc3)CC2)c1` (configuration not stated), the cytotoxicity at 10 µM amounted to 5.11%.

With `Cc1ccc(F)cc1C(=O)NCc1ccc(C(=O)O)o1`, the cytotoxicity at 10 µM is -10.1%.

As to `O=C(NCCO)Nc1ccc(Br)c(F)c1`, the cytotoxicity at 10 µM turned out to be 1.92%.

Turning to `CC(C)(C)OC(=O)N1CCCCC(NC(=O)CCc2cccnc2)C1` (configuration not stated), the cytotoxicity at 10 µM worked out at 17.5%.

With `N#Cc1cc(S(N)(=O)=O)ccc1N1CCN(c2ccccc2)CC1`, the cytotoxicity at 10 µM was -3.54%.

As for `COc1cc(CO)ccc1OCc1nc(C2CC2)no1`, the cytotoxicity at 10 µM stood at 6.37%.

Regarding `CNC(=O)NC(=O)CN1CCc2c(Br)ccc(F)c2C1`, the cytotoxicity at 10 µM was -9.3%.

As to `COC(=O)C1CCN(C(=O)Cn2ccc(-c3ccccc3)n2)CC1`, the cytotoxicity at 10 µM was -1.22%.

In the case of `Cn1ccc(N2CCCC(NC(=O)c3ccc(Cl)o3)C2=O)n1` (configuration not stated), the cytotoxicity at 10 µM is -2.51%.

In the case of `O=C(NS(=O)(=O)c1ccc(F)c(F)c1)c1cscn1`, the cytotoxicity at 10 µM is -5.64%.

`O=C(NC1CCc2cc(Cl)ccc21)C1CCN(C(=O)C2CC2)CC1` (configuration not stated): the cytotoxicity at 10 µM is -1.43%.

Regarding `Cc1nc(CN2CCCN(CCCc3ccccc3)CC2)no1`, the cytotoxicity at 10 µM was found to be 11.3%.

Regarding `CC(C)N(CCNC(=O)N1CCCC(N(C)C)C1)C1CC1` (configuration not stated), the cytotoxicity at 10 µM is -0.211%.

Turning to `Cc1ccc(NS(=O)(=O)c2ccc(C#N)cc2)c(CN(C)C)c1`, the cytotoxicity at 10 µM was -8.51%.

On to `CC(C)N(C)S(=O)(=O)N(C)Cc1cnn(Cc2ccccc2)c1`, for which the cytotoxicity at 10 µM was found to be 7.01%.

Consider `CC(=O)c1cccc(NC(=O)NCCCc2nc(C(C)C)no2)c1`, for which the cytotoxicity at 10 µM came to 2.16%.

Take `CC(=O)NCCC(=O)NCCCOc1c(C)cccc1C`: the cytotoxicity at 10 µM is -4.81%.

Take `CCSc1cc(C(=O)NCCC(=O)N(C)C)ccn1`: the cytotoxicity at 10 µM is -5.41%.

Regarding `CC(C)c1nnc2n1CCN(c1nn3cc(C(C)(C)C)nc3s1)C2`, the cytotoxicity at 10 µM was determined as 7.44%.

Regarding `Cc1cccc(NCC(=O)Nc2cc(F)ccc2F)c1C(N)=O`, the cytotoxicity at 10 µM was 7.53%.

In the case of `CCN(C(c1cccnc1)c1ccc(F)c(F)c1)S(C)(=O)=O` (configuration not stated), the cytotoxicity at 10 µM was -0.69%.

Regarding `Cc1cc(N2CCCC2Cn2nc(C)cc2C)n2ncnc2n1` (configuration not stated), the cytotoxicity at 10 µM is -2.74%.

As to `CCS(=O)(=O)N1CCC(CSc2ccccc2)C1` (configuration not stated), the cytotoxicity at 10 µM is 2.42%.

In the case of `Cc1cnn(CC2CCCCN2c2ncnc3ccccc23)c1` (configuration not stated), the cytotoxicity at 10 µM amounted to 8.24%.

As to `Brc1ccc(C2(CNCc3cc[nH]c3)CCOCC2)cc1`, the cytotoxicity at 10 µM was 9.17%.

Take `CNC(=O)C1CN(Cc2ccc(C#N)cc2F)c2ccccc2O1` (configuration not stated): the cytotoxicity at 10 µM turned out to be 9.44%.

For `Cc1nsc(N2CCCN(c3ccc(C#N)cn3)CC2)n1`, the cytotoxicity at 10 µM is -1.32%.

With `CN(Cc1ccccc1O)C(=O)Nc1cc(F)cc(N2CCCC2)c1`, the cytotoxicity at 10 µM was 7.93%.

As to `COCC(C)(NC(=O)c1cc(Cl)c(-n2cccc2)cc1OC)C(N)=O` (configuration not stated), the cytotoxicity at 10 µM is -4.15%.

Take `Fc1cccc2[nH]c(CN3CCn4c(nnc4C4CC4)C3)nc12`: the cytotoxicity at 10 µM was -5.07%.

On to `CC(NC(=O)N1CCN(c2cccs2)CC1)c1ccc(C#N)cc1` (configuration not stated), for which the cytotoxicity at 10 µM stood at 11.4%.

Take `O=C(NCC1CCCOC1)c1ccc(-c2cccs2)[nH]c1=O` (configuration not stated): the cytotoxicity at 10 µM is -3.67%.

`Cc1cnc(CN(Cc2ccccc2)CC(O)c2cccs2)cn1` (configuration not stated): the cytotoxicity at 10 µM was -15.4%.

Regarding `CC(=O)N1CCC(C(=O)NCCN2CCCCC2)CC1`, the cytotoxicity at 10 µM is -5.04%.

With `Cc1nc(CCNC(=O)NC2CCN(c3ncccn3)CC2)cs1`, the cytotoxicity at 10 µM was -11.8%.

Regarding `O=C(CNc1cc(-c2ccccc2)nc2ccnn12)NC1CC1`, the cytotoxicity at 10 µM was -10.5%.

Take `CCn1nc(CC(C)C)cc1C(=O)N1CC(N2CCCCC2C)C1` (configuration not stated): the cytotoxicity at 10 µM was -12.4%.

`CCn1nccc1C(=O)N1CCCCC1CCc1ccc(O)cc1` (configuration not stated): the cytotoxicity at 10 µM was 2.62%.

With `Cc1cccc(SC2CCN(C(=O)CCNS(C)(=O)=O)CC2)c1`, the cytotoxicity at 10 µM amounted to 1.2%.

For `O=C(CCc1cc2n(n1)CCCNC2)N1CCN(C2CCCC2)C(=O)C1`, the cytotoxicity at 10 µM came to 2.68%.

As for `Cc1ccc(CN2CCNC(=O)C2CC(=O)NCc2n[nH]c(C)n2)cc1` (configuration not stated), the cytotoxicity at 10 µM was -3.83%.

`COc1cc(N2C[C@@H](C)[C@](O)(C3CC3)C2)ncn1`: the cytotoxicity at 10 µM was -0.714%.

For the compound `Cc1noc(-c2ccc(N3CCCC(C(=O)c4nccn4C)C3)nc2)n1` (configuration not stated), the cytotoxicity at 10 µM was -6.58%.

In the case of `CN1CC2(CCCN(Cc3cccc(CCN)c3)C2)OC1=O` (configuration not stated), the cytotoxicity at 10 µM was found to be 20%.

For `COc1ccccc1CNC(=O)CN(C)C(C)c1ccncn1` (configuration not stated), the cytotoxicity at 10 µM is -4.73%.

On to `CC(C)(O)CCc1ccc(C(=O)NCC2CCCOC2)cc1` (configuration not stated), for which the cytotoxicity at 10 µM was found to be 0.445%.

On to `COc1ccc(N2CCN(C(=O)CCCc3cn[nH]c3)CC2=O)cc1`, for which the cytotoxicity at 10 µM was -9.9%.

Consider `CCC(C)N(Cc1ccncc1)Cc1ccc(-n2cccn2)cc1` (configuration not stated), for which the cytotoxicity at 10 µM was -48.3%.

With `CCn1cc(CN2CCN(C)C3(CCC(=O)N(CC4CC4)CC3)C2)cn1` (configuration not stated), the cytotoxicity at 10 µM was -0.764%.

Turning to `CCn1c(C2CCN(C(=O)c3cc(Cl)no3)CC2)nn(C)c1=O`, the cytotoxicity at 10 µM is -10.5%.

For `COCCN(C)C[C@@H]1CN(c2cc(C)nc3ccccc23)C[C@@H]1CO`, the cytotoxicity at 10 µM is -1.92%.

As to `CC(C)Cn1cncc1CNC1CCSCC1`, the cytotoxicity at 10 µM is -4.11%.

Turning to `Cc1ccccc1C(C(=O)NCCSC(F)(F)F)N(C)C` (configuration not stated), the cytotoxicity at 10 µM is 8.25%.

Regarding `O=C(NCc1ccco1)c1cc(N2CC[C@@H](O)C2)ccn1`, the cytotoxicity at 10 µM was -2.93%.

Consider `COCCC(=O)N1CCC2(CC1)CC(c1ccccc1)CN(C)C2` (configuration not stated), for which the cytotoxicity at 10 µM was -14.4%.

Consider `CCOCC(O)CN1CCN(C(=O)c2cccc(OC)c2)CC1` (configuration not stated), for which the cytotoxicity at 10 µM is -0.874%.

Turning to `CC(=O)N1CCCC(C(=O)NCCOc2cc(C)cc(C)c2)C1` (configuration not stated), the cytotoxicity at 10 µM was -3.43%.

For the compound `CC(C)c1nc(CN2CCOC(Cn3cncn3)C2)cs1` (configuration not stated), the cytotoxicity at 10 µM was -4.39%.

Take `CCn1cc(CN2CCCN(C(=O)c3sccc3OC)CC2)cn1`: the cytotoxicity at 10 µM is -5.68%.

On to `CN1CCOC(CNC(=O)Cc2coc(-c3ccccc3)n2)C1` (configuration not stated), for which the cytotoxicity at 10 µM was -25.1%.

With `CN(Cc1ccc(N(C)C)cc1)C(=O)NCc1nnc2n1CCC2`, the cytotoxicity at 10 µM was -21%.

Turning to `Cc1ccc(-c2nc(CN3CCN(C(=O)C4CC4)CC3)cs2)o1`, the cytotoxicity at 10 µM is -12.6%.

On to `CS(=O)(=O)c1ccc(CNc2nccc(C(F)(F)F)n2)cc1`, for which the cytotoxicity at 10 µM was -23.2%.

With `Cc1cnc(C(=O)Nc2cc(F)ccc2OCC2CCCO2)cn1` (configuration not stated), the cytotoxicity at 10 µM is -4.83%.

With `Cc1cnn(CC2CCCN2C(=O)c2ccc(OC(C)C)nc2)c1` (configuration not stated), the cytotoxicity at 10 µM was -6.13%.

Turning to `Cc1nc(C)c(C(=O)OCCNc2ncccc2C#N)s1`, the cytotoxicity at 10 µM was -7.32%.

With `Cc1cccc(CN2C(=O)C[C@H]3[C@@H]2CCN3Cc2ccco2)n1`, the cytotoxicity at 10 µM is -1.39%.

As to `O=C(NCc1ccco1)[C@@]12CCO[C@@H]1CCN(Cc1ccccn1)C2`, the cytotoxicity at 10 µM was found to be 0.109%.

For the compound `Oc1cc(C2CCNCC2)nc(-c2ccsc2)n1`, the cytotoxicity at 10 µM is 4.06%.

Regarding `Cc1cc(CN2CC[C@H]3C(=O)N(c4ccccc4)CCO[C@H]3C2)no1`, the cytotoxicity at 10 µM is -5.59%.

On to `Cc1cccc(CN2CCOCC3(CCN(C4CCOCC4)C3)C2)n1` (configuration not stated), for which the cytotoxicity at 10 µM was -0.124%.

Turning to `Cc1ccoc1C(=O)N1C[C@@H]2COC[C@]2(COCc2cccnc2)C1`, the cytotoxicity at 10 µM was found to be 5.95%.

Turning to `COCCN1CC[C@@H](OC)[C@@H]1Cc1ccccc1`, the cytotoxicity at 10 µM came out at 4.9%.

For `CCS(=O)(=O)N1CC[C@@H]2[C@H](CC1)N(CC(C)C)CCS2(=O)=O`, the cytotoxicity at 10 µM came out at 8.4%.

In the case of `CS(=O)(=O)N[C@@H]1CCO[C@]2(CCN(CC3CCOCC3)C2)C1`, the cytotoxicity at 10 µM is -132%.

Take `COc1ccc(C[C@H]2CNCC[C@@H]2OC)cc1`: the cytotoxicity at 10 µM is 3.11%.

In the case of `c1cnc(N2CCOCC3(CN(Cc4nccs4)CCO3)C2)nc1` (configuration not stated), the cytotoxicity at 10 µM was found to be 1.5%.

`CC(=O)c1cc(CN2C[C@@H]3CC[C@H]2CN(Cc2c(C)noc2C)C3)cs1`: the cytotoxicity at 10 µM was -1.43%.

Take `COCCN1C[C@@H]2CC[C@H]1CN(Cc1nc3ccccc3n1C)C2`: the cytotoxicity at 10 µM was -11.2%.

As for `Cc1cc(C)n(CC(=O)N2C[C@H]3CC[C@@H](C2)N(CC2CCC2)C3)c(=O)n1`, the cytotoxicity at 10 µM was 13.3%.
